Measurements: paper PMC11725097 (Acta Pharmaceutica Sinica. B, 2024)

Tests used:
HepG2 cells [1] = experiment: Formation of compound 3 in lysosomes of HepG2 cells; format: cell-based; conditions: HepG2, JZ-6 25 μmol/L with BNPP 20 μmol/L or telaprevir 5 μmol/L, 6 h
In short: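 HepG2 cells were treated 6 h with donor (25 µmol/L) alone, with BNPP (20 µmol/L) or with telaprevir (5 µmol/L). For lysosome isolation, cells were Dounce-homogenised and spun at 1000 × g, then 20,000 × g, and the top band taken from an OptiPrep gradient at 100,000 × g, 1 h. Fractions were lysed in cold 70% methanol and analysed by LC–MS/MS, normalised to BCA protein. Triplicate.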

Carboxypeptidase Y (CPY) [2] = biological target: T1, Carboxypeptidase Y (CPY) (Saccharomyces cerevisiae, UniProt P00729); experiment: Enzyme; format: biochemical; conditions: CPY 60 ng/mL; for H2S release over 6 h: donors 5 μmol/L, DNS-N3 10 μmol/L, TBS pH 7.4, 37 °C
T1 sequence (P00729 112-532): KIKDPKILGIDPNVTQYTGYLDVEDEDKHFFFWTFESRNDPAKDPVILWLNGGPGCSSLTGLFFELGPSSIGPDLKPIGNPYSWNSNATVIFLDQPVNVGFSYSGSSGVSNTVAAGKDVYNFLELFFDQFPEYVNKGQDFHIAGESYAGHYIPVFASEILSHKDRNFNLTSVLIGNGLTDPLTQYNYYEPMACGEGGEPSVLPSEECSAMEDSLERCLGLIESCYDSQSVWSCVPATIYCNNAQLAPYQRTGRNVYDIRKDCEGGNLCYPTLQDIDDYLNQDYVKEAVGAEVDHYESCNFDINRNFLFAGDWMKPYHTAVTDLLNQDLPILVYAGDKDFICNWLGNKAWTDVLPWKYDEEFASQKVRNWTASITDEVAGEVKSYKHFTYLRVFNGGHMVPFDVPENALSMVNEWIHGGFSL
In short: (§1)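 Donor at 5 µmol/L final and DNS-N3 probe at 10 µmol/L final were incubated at 37 °C in 10 mmol/L TBS, pH 7.4, with 1% acetonitrile and 1% […]. The enzyme was either CPY at 60 ng/mL or pre-activated recombinant human CTSA at 250 ng/mL. Aliquots were mixed 1:1 with ACN and fluorescence read at Ex/Em 325/450 nm, minus control background. k came from a single-exponential fit, with t1/2 = 0.693/k. Triplicates, mean ± SD.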

[3] = H2S release within tissue homogenates; format: in vitro ADME, Sprague-Dawley rats; conditions: donors 250 μmol/L, rat intestine and liver homogenates, 40 min
[4] = system: human hepatic stellate LX-2 cells; experiment: TGF-β1-induced fibrosis in LX-2 cells, ACTA2 and COL1A1 mRNA; format: cell-based; conditions: LX-2, TGF-β1, 72 h; JZ-HND 25-200 μmol/L, others 200 μmol/L
[5] = biological target: T2, recombinant human cathepsin A (CTSA) (Homo sapiens, UniProt P10619); experiment: CTSA-catalyzed H2S release, fluorescent probe DNS-N3; format: biochemical; conditions: donors 5 μmol/L, CTSA 250 ng/mL, pH 7.4, 37 °C
T2 sequence (P10619 29-326 limits assumed): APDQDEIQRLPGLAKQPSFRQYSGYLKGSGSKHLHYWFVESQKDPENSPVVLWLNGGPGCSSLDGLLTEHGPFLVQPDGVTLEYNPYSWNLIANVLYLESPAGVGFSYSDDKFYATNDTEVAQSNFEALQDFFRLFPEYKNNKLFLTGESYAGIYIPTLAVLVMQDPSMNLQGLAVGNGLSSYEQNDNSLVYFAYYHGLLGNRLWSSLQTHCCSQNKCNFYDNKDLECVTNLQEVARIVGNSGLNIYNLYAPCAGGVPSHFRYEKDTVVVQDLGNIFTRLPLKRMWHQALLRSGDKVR
T2 sequence (P10619 327-480 limits assumed): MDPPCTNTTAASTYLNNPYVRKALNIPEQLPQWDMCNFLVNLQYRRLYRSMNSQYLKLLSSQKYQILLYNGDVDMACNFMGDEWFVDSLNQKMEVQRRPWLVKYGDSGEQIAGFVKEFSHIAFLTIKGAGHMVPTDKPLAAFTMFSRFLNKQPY
In short: as §1

LX-2 cells = experiment: ROS induced by TGF-β1 in LX-2 cells; format: cell-based, human; conditions: LX-2, TGF-β1 10 ng/mL, compound 100 μmol/L, 24 h
In short: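 LX-2 cells were grown in high-glucose DMEM with 10% FBS at 37 °C and 5% CO2, then plated at 1×10^5/well overnight. Cells were co-treated 24 h with compound (100 µmol/L) and TGF-β1 (10 ng/mL). They were loaded with DCFH-DA (10 µmol/L) for 30 min and Hoechst 33342 for 10 min at 37 °C, then imaged by fluorescence microscopy in the GFP channel.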

RAW264.7 macrophages = experiment: LPS-induced IL-1β and IL-6 release in RAW 264.7 macrophages; format: cell-based, mouse; conditions: RAW 264.7, LPS 1 μg/mL, 20, 100, 500 μmol/L, 24 h
In short: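 RAW 264.7 cells (2×10^5/well) were plated overnight. Cells were pretreated 1 h with compound or NaHS at 20, 100 or 500 µmol/L, then stimulated with LPS (1 µg/mL) for 24 h. IL-1β and IL-6 in the supernatants were measured by ELISA. Three independent experiments, mean ± SD.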

Carboxypeptidase Y (CPY) [6] = biological target: T1, Carboxypeptidase Y (CPY); experiment: H2S donor activation by CPY monitored by LC-MS/MS; format: in vitro ADME; conditions: JZ-HND 5 μmol/L, CPY 60 ng/mL
In short: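 Donor at 5 µmol/L final and DNS-N3 at 10 µmol/L final were incubated with CPY (60 ng/mL) in 10 mmol/L TBS, pH 7.4, with 1% menthol, at 37 °C. Parent loss and formation of products, including DNS-NH2, were quantified by LC–MS/MS against calibration curves. Rate constants came from a single-exponential fit, with t1/2 = 0.693/k. Triplicate runs, mean ± SD.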

[7] = Animal pharmacokinetics, mice livers; format: in vivo, BALB/c mice; conditions: oral JZ-HND 1.0 mmol/kg
In short: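 Male BALB/c mice, fasted 12 h without water, were gavaged at 1 mmol/kg in 0.5% CMC-Na (3 groups, n = 3 each). Plasma was separated by centrifugation and stored below −40 °C. Liver was taken at 0.5, 4 and 8 h post dose and homogenised 10:1 in PBS containing 70% MeOH. Parent and metabolites were quantified by LC–MS/MS.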

[8] = Detection of H2S and sulfur-containing species in mouse liver; format: in vivo, BALB/c mice; conditions: oral JZ-HND 1.0 mmol/kg
In short: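 BALB/c mice received an oral dose of 1.0 mmol/kg. Liver was collected before dosing (0 h) and at 0.5 and 4 h, then homogenised 10:1 in 20 mmol/L HPE-IAM in MeOH to trap H2S and sulfur species as S-alkylated derivatives, and stored below −40 °C. Derivatives were quantified by LC–MS/MS against synthesised standards and calibration curves. n = 3, mean ± SD.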

[9] = system: CCl4-induced liver injury; experiment: CCl4-induced liver injury model in mice; format: in vivo, BALB/c mice; conditions: 1 mmol/kg oral daily, 4 weeks
HepG2 cells [10] = experiment: FFA-induced ROS accumulation in HepG2 cells; format: cell-based; conditions: HepG2, compound 100 μmol/L 8 h before FFA 1 mmol/L 24 h
HepG2 cells [11] = experiment: MDA; format: cell-based; conditions: HepG2, FFA 1 mmol/L, 24 h; JZ-6 20, 100, 500 μmol/L; NaHS and JZ-9 500 μmol/L
In short: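 HepG2 cells (7×10^5/well, plated overnight) were co-incubated 24 h with FFA (1 mmol/L) alone or plus compound (20, 100 or 500 µmol/L) or NaHS (500 µmol/L). MDA in cell lysates was measured with a kit by fluorescence at Ex/Em 532/553 nm and normalised to cell counts. Three independent experiments, mean ± SD.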

HepG2 cells [12] = experiment: Ferroptosis rescue, RSL3-treated HepG2 cells; format: cell-based; conditions: HepG2, RSL3 4 μmol/L; JZ-6 20 μmol/L, Fer-1 1 μmol/L, 24 h
In short: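 HepG2 cells (5×10^3/well) were plated overnight. Cells were pretreated 2 h with RSL3 (4 µmol/L), then given medium, compound (20 µmol/L) or Fer-1 (1 µmol/L) for 24 h. CCK-8 was added for 2–4 h at 37 °C and absorbance read at 450 nm. Viability is expressed as % of medium-treated control. Three independent experiments, mean ± SD.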

O=[N+]([O-])c1ccc(OP(=O)(O)Oc2ccc([N+](=O)[O-])cc2)cc1 [BNPP, bis(p-nitrophenyl) phosphate]
effect of inhibitor on lysosomal 3 formed from JZ-6 (HepG2 cells [1]): increase in lysosomal 3

C1COCCN1.COc1ccc(P(=S)(S)N2CCOCC2)cc1 (stereo not shown) [GYY4137, reference compound]
H2S release over 6 h (Carboxypeptidase Y (CPY) [2]): low amount of H2S
H2S release behaviour in homogenates [3]: almost undetectable

CNC(=O)[C@H](C)NP(=S)(Oc1ccccc1)c1ccccc1 (stereo partly shown) [JZ-12]
H2S release over 6 h (Carboxypeptidase Y (CPY) [2]): inadequate

Cc1ccc(=O)n(-c2ccc(OP(=O)(N[C@@H](C)C(=O)OC(C)C)c3ccccc3)cc2)c1 (stereo partly shown) [JZ-17]
mRNA expression of ACTA2 and COL1A1 [4]: did not inhibit the expression of pro-fibrotic genes as much as JZ-HND

CC(C)OC(=O)[C@H](C)NP(=S)(Oc1ccc(CCN2CCOCC2)cc1)c1ccccc1 (stereo partly shown) [JZ-18]
H2S release, rate constant k [5]: 0.2978 h⁻¹
H2S yield ([5]; 10 h): approximately 37%

Cc1ccc(=O)n(-c2ccc(OP(=S)(N[C@@H](C)C(=O)OC(C)C)c3ccccc3)cc2)c1 (stereo partly drawn) [JZ-HND, isopropyl ((4-(5-methyl-2-oxopyridin-1(2H)-yl)phenoxy) (phenyl)phosphorothioyl)-L-alaninate]
ROS levels induced by TGF-β1 (LX-2 cells): significantly inhibited
generation of H2S, rate constant k (Carboxypeptidase Y (CPY) [2]; JZ-HND 5 μmol/L, pH 7.4, 37 °C): 0.3748 h⁻¹
IL-1β and IL-6 secretion (RAW264.7 macrophages): significant inhibition
mRNA expression of ACTA2 and COL1A1 [4]: dose-dependently inhibited
generation of 3, rate constant k (Carboxypeptidase Y (CPY) [6]): 0.3133 h⁻¹
generation of HND, rate constant k (Carboxypeptidase Y (CPY) [6]): 1.090 h⁻¹
degradation of donor, rate constant k (Carboxypeptidase Y (CPY) [6]; TBS pH 7.4, 37 °C): 1.085 h⁻¹
H2S release behaviour in homogenates [3]: biphasic and lasted longer
Cmax (liver) [7]: 15 µM
time of maximum intrahepatic concentration [7]: half an hour
detection in the liver after 8 h of administration ([7]; 8 h): not detected
levels of HSSH and CysSH in liver [8]: no significant change
levels of GSH, GSSH and CysSSH in liver ([8]; 0.5 h): significant increases
H2S level in liver tissue ([8]; 0.5 h vs pre-dose (0 h)): significant increase compared to the pre-dose level
collagen fiber accumulation (Masson's trichrome) [9]: significantly slowed collagen fiber accumulation
hepatic ballooning and inflammatory cell infiltration (H&E) [9]: significantly reduced
hepatic expression of oxidative stress genes (Gpx1, Sod1, Sod2, Cat) [9]: rebounded
hepatic tissue GPX activity [9]: significant increase
liver gene levels of fibrotic markers (Tgfb1, Col1a1, Col3a1, Acta2) [9]: reversals of the increased gene levels
liver mRNA levels of Nfkb1, Il1b and Tnfa [9]: strongly suppressed
serum ALT and AST levels [9]: consistently lower
serum SOD activity ([9]; vs control and HND groups): significantly lower

[Na+].[SH-] [NaHS]
IL-1β and IL-6 secretion (RAW264.7 macrophages): modest inhibitory effect
cellular ROS accumulation induced by FFA (HepG2 cells [10]): strikingly reduced the cellular fluorescence signal
MDA levels (lipid peroxidation) (HepG2 cells [11]): alleviated

CCOC(=O)c1ccc(NC2CCCCC2)c(N)c1 [ferrostatin-1]
cell viability after RSL3 (ferroptosis rescue) (HepG2 cells [12]): attenuated RSL3-induced cytotoxicity

CCC[C@H](NC(=O)[C@@H]1[C@H]2CCC[C@H]2CN1C(=O)[C@@H](NC(=O)[C@@H](NC(=O)c1cnccn1)C1CCCCC1)C(C)(C)C)C(=O)C(=O)NC1CC1 [telaprevir]
effect of inhibitor on lysosomal 3 formed from JZ-6 (HepG2 cells [1]): significant decrease
